Laboratory results taken from ChEMBL document CHEMBL1177701, “Synthesis, biological evaluation, and structure-activity relationships of dithiolethiones as inducers of cytoprotective phase 2 enzymes” (J Med Chem, 2010).
Calls of active or inactive are those of the source. No cut-off for these calls is given here.

What was measured:
Rattus norvegicus [1] = assay: Ex vivo induction of NQO1 in Sprague-Dawley rat bladder at 7.5 umol/kg/day, po for 10 days measured on day 11 relative to control; format: functional
Outline: (§1)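 Female Sprague-Dawley rats, 6 per group, gavaged with compound at 7.5 µmol/kg/day or soya oil for 10 days and killed on day 11. Bladder homogenized in ice-cold 0.2% Triton X-100 and cleared by centrifugation. NQO1 activity measured by the Ernster method, GST by the Habig method. Reported as treated/control mean ± SEM, ANOVA with Student-Newman-Keuls test.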

Rattus norvegicus [2] = assay: Ex vivo induction of GST in Sprague-Dawley rat bladder at 7.5 umol/kg/day, po for 10 days measured on day 11 relative to control; format: functional; outline: as §1
Rattus norvegicus [3] = assay: Ex vivo induction of NQO1 in Sprague-Dawley rat lung at 7.5 umol/kg/day, po for 10 days measured on day 11 relative to control; format: functional
Outline: (§2)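 Organs taken from the same rats used for the bladder study: female Sprague-Dawley, compound at 7.5 µmol/kg/day by gavage or soya oil for 10 days, killed on day 11. GI contents rinsed out under cold water and tissues stored at −80°C. Homogenized in 0.2% Triton X-100 and centrifuged. Supernatant NQO1 activity measured by the Ernster method, expressed as treated/control.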

Rattus norvegicus [4] = assay: Ex vivo induction of NQO1 in Sprague-Dawley rat jejunum at 7.5 umol/kg/day, po for 10 days measured on day 11 relative to control; format: functional; outline: as §2
Rattus norvegicus [5] = assay: Ex vivo induction of NQO1 in Sprague-Dawley rat kidney at 7.5 umol/kg/day, po for 10 days measured on day 11 relative to control; format: functional; outline: as §2
Rattus norvegicus [6] = assay: Ex vivo induction of NQO1 in Sprague-Dawley rat duodenum at 7.5 umol/kg/day, po for 10 days measured on day 11 relative to control; format: functional; outline: as §2
Rattus norvegicus [7] = assay: Ex vivo induction of NQO1 in Sprague-Dawley rat ileum at 7.5 umol/kg/day, po for 10 days measured on day 11 relative to control; format: functional; outline: as §2
Rattus norvegicus [8] = assay: Ex vivo induction of NQO1 in Sprague-Dawley rat liver at 7.5 umol/kg/day, po for 10 days measured on day 11 relative to control; format: functional; outline: as §2
Rattus norvegicus [9] = assay: Ex vivo induction of NQO1 in Sprague-Dawley rat colon at 7.5 umol/kg/day, po for 10 days measured on day 11 relative to control; format: functional; outline: as §2
Rattus norvegicus [10] = assay: Ex vivo induction of NQO1 in Sprague-Dawley rat stomach at 7.5 umol/kg/day, po for 10 days measured on day 11 relative to control; format: functional; outline: as §2
[11] = molecular target: T1, Nuclear factor erythroid 2-related factor 2 (Rattus norvegicus) (UniProt O54968); assay: Induction of Nrf-mediated GCL protein expression in wild type rat NBT2 cells at 25 uM after 24 hrs Western blot analysis; format: functional, cell-based
T1 sequence (whole entry): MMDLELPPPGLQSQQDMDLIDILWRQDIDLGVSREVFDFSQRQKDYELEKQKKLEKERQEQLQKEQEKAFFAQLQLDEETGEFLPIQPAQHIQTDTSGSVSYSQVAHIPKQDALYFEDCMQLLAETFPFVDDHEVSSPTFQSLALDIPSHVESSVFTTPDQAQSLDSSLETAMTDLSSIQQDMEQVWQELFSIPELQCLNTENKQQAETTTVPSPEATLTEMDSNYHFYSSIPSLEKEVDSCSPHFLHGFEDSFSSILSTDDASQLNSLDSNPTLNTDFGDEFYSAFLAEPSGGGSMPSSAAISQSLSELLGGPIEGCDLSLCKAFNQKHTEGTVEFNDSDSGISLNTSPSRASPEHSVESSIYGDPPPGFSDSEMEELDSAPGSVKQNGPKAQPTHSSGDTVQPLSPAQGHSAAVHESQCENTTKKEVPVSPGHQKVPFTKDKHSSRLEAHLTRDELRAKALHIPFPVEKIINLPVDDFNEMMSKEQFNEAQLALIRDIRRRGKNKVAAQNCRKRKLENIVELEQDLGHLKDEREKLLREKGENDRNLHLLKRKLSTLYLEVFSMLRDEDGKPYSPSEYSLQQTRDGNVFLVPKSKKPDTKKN
Outline: (§3)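 NBT-II cells transfected with Nrf2 stealth RNAi or control RNAi (0.584 nmol per dish, lipofectamine 2000) for 48 h. Then treated with compound at 25 µM or vehicle for 24 h, with 0.1% DMSO final. Lysates analyzed by Western blot for Nrf2, GCL, GST-α, GST-μ and NQO1, with GAPDH as loading control.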

[12] = molecular target: T1, Nuclear factor erythroid 2-related factor 2 (Rattus norvegicus); assay: Induction of Nrf-mediated GST-alpha protein expression in wild type rat NBT2 cells at 25 uM after 24 hrs Western blot analysis; format: functional, cell-based; outline: as §3
Rattus norvegicus [13] = assay: Ex vivo induction GST-alpha protein expression in Sprague-Dawley rat bladder at 7.5 umol/kg/day, po for 10 days measured on day 11 by Western blot analysis; format: functional, organism-based
Outline: (§4)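 Female Sprague-Dawley rats, 3 per group, gavaged once daily with compound at 7.5 µmol/kg or soya oil vehicle for 10 days. Killed on day 11. Bladder homogenized in 10 mM Tris-HCl pH 7.4, 0.25 M sucrose, 1 mM PMSF, 1 µg/ml leupeptin. 25-40 µg protein run by SDS-PAGE, then Western blot, with GAPDH as loading control.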

NBT2 [14] = assay: Induction of GST-alpha protein expression in rat NBT2 cells after 24 hrs by Western blot analysis; format: functional, cell-based
Outline: (§5)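 NBT-II rat bladder carcinoma cells grown in MEM with 10% FBS. Plated overnight, then exposed to compound at 25 or 50 µM for 24 h, with 0.1% DMSO final. Cells trypsinized, lysed with 1 mM PMSF and sonicated. 25-40 µg protein taken for Western blot, GAPDH as loading control. At least two experiments.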

NBT2 [15] = assay: Induction of GST-alpha protein expression in Nrf gene knockout rat NBT2 cells at 25 uM after 24 hrs Western blot analysis; format: functional, cell-based; outline: as §3
[16] = molecular target: T1, Nuclear factor erythroid 2-related factor 2 (Rattus norvegicus); assay: Induction of Nrf-mediated GST-mu protein expression in wild type rat NBT2 cells at 25 uM after 24 hrs Western blot analysis; format: functional, cell-based; outline: as §3
NBT2 [17] = assay: Induction of GST-mu protein expression in rat NBT2 cells after 24 hrs by Western blot analysis; format: functional, cell-based; outline: as §5
Rattus norvegicus [18] = assay: Ex vivo induction GCL protein expression in Sprague-Dawley rat bladder at 7.5 umol/kg/day, po for 10 days measured on day 11 by Western blot analysis; format: functional, organism-based; outline: as §4
NBT2 [19] = assay: Induction of GCL protein expression in Nrf gene knockout rat NBT2 cells at 25 uM after 24 hrs Western blot analysis; format: functional, cell-based; outline: as §3
Rattus norvegicus [20] = assay: Ex vivo induction GST-mu protein expression in Sprague-Dawley rat bladder at 7.5 umol/kg/day, po for 10 days measured on day 11 by Western blot analysis; format: functional, organism-based; outline: as §4
[21] = molecular target: T1, Nuclear factor erythroid 2-related factor 2 (Rattus norvegicus); assay: Induction of Nrf-mediated NQO1 protein expression in wild type rat NBT2 cells at 25 uM after 24 hrs Western blot analysis; format: functional, cell-based; outline: as §3
Rattus norvegicus [22] = assay: Ex vivo induction GST-pi protein expression in Sprague-Dawley rat bladder at 7.5 umol/kg/day, po for 10 days measured on day 11 by Western blot analysis; format: functional, organism-based; outline: as §4
NBT2 [23] = assay: Induction of NQO1 protein expression in rat NBT2 cells after 24 hrs by Western blot analysis; format: functional, cell-based; outline: as §5
NBT2 [24] = assay: Induction of GST-pi protein expression in rat NBT2 cells at 25 to 50 uM after 24 hrs by Western blot analysis; format: functional, cell-based; outline: as §5
[25] = molecular target: T1, Nuclear factor erythroid 2-related factor 2 (Rattus norvegicus); assay: Induction of Nrf in wild type rat NBT2 cells at 25 uM after 24 hrs Western blot analysis; format: functional, cell-based; outline: as §3
NBT2 [26] = assay: Induction of NQO1 protein expression in Nrf gene knockout rat NBT2 cells at 25 uM after 24 hrs Western blot analysis; format: functional, cell-based; outline: as §3
NBT2 [27] = assay: Induction of GST-mu protein expression in Nrf gene knockout rat NBT2 cells at 25 uM after 24 hrs Western blot analysis; format: functional, cell-based; outline: as §3
NBT2 [28] = assay: Induction of GCL protein expression in rat NBT2 cells at 25 to 50 uM after 24 hrs by Western blot analysis; format: functional, cell-based; outline: as §5
[29] = Dissociation constant, pKa of the compound; format: physicochemical

Cc1ssc(=S)c1C(=O)O
fold change (FC) (Rattus norvegicus [1]): 1.1
fold change (FC) (Rattus norvegicus [2]): 0.99

CCOC(=O)c1cssc1=S
fold change (FC) (Rattus norvegicus [3]): 1.21
fold change (FC) (Rattus norvegicus [4]): 1.04
fold change (FC) (Rattus norvegicus [5]): 1.47
fold change (FC) (Rattus norvegicus [6]): 1.21
fold change (FC) (Rattus norvegicus [1]): 4.82
fold change (FC) (Rattus norvegicus [7]): 1.11
fold change (FC) (Rattus norvegicus [8]): 1.04
fold change (FC) (Rattus norvegicus [9]): 0.98
fold change (FC) (Rattus norvegicus [10]): 2.15
fold change (FC) (Rattus norvegicus [2]): 2.76

Cc1cc(=S)ss1
fold change (FC) (Rattus norvegicus [1]): 1.23
fold change (FC) (Rattus norvegicus [2]): 1.08

O=c1ccss1
fold change (FC) (Rattus norvegicus [1]): 1.26
fold change (FC) (Rattus norvegicus [2]): 1.01

CCOC(=O)C1CCc2c1ssc2=S (configuration not stated)
Activity [11]: Active
fold change (FC) (Rattus norvegicus [3]): 1.17
fold change (FC) (Rattus norvegicus [4]): 1.38
Activity [12]: Active
Activity (Rattus norvegicus [13]): Active
Activity (NBT2 [14]): Dose-dependent effect
Activity (NBT2 [15]): inactive
fold change (FC) (Rattus norvegicus [5]): 1.86
fold change (FC) (Rattus norvegicus [6]): 1.53
fold change (FC) (Rattus norvegicus [1]): 4.47
fold change (FC) (Rattus norvegicus [7]): 1.2
Activity [16]: Active
fold change (FC) (Rattus norvegicus [8]): 1.17
Activity (NBT2 [17]): Dose-dependent effect
fold change (FC) (Rattus norvegicus [9]): 1
Activity (Rattus norvegicus [18]): Active
fold change (FC) (Rattus norvegicus [10]): 1.93
Activity (NBT2 [19]): inactive
Activity (Rattus norvegicus [20]): Active
fold change (FC) (Rattus norvegicus [2]): 2.29
Activity [21]: Active
Activity (Rattus norvegicus [22]): inactive
Activity (NBT2 [23]): Dose-dependent effect
Activity (NBT2 [24]): inactive
Activity [25]: Active
Activity (NBT2 [26]): inactive
Activity (NBT2 [27]): inactive
Activity (NBT2 [28]): Active

COC(=O)c1c(C)ssc1=S
fold change (FC) (Rattus norvegicus [1]): 1.24
fold change (FC) (Rattus norvegicus [2]): 1.24

O=c1ssc2c1CCC2
fold change (FC) (Rattus norvegicus [1]): 1.24
fold change (FC) (Rattus norvegicus [2]): 1.11

S=c1ccss1 [DITHIOLETHIONE]
fold change (FC) (Rattus norvegicus [3]): 1.37
fold change (FC) (Rattus norvegicus [4]): 2.31
fold change (FC) (Rattus norvegicus [5]): 1.82
fold change (FC) (Rattus norvegicus [6]): 5.6
fold change (FC) (Rattus norvegicus [1]): 2.78
fold change (FC) (Rattus norvegicus [7]): 1.76
fold change (FC) (Rattus norvegicus [8]): 1.3
fold change (FC) (Rattus norvegicus [9]): 1.81
fold change (FC) (Rattus norvegicus [10]): 5.31
fold change (FC) (Rattus norvegicus [2]): 1.7

CCOC(=O)c1cc(=S)ss1
fold change (FC) (Rattus norvegicus [1]): 1.13
fold change (FC) (Rattus norvegicus [2]): 1.09

O=C(O)c1cc(=S)ss1
pKa [29]: 1.2
fold change (FC) (Rattus norvegicus [1]): 1.27
fold change (FC) (Rattus norvegicus [2]): 1.11

CCOC(=O)c1c(N)ssc1=S
fold change (FC) (Rattus norvegicus [1]): 2.03
fold change (FC) (Rattus norvegicus [2]): 1.25

Oc1ccc(-c2cc(=S)ss2)cc1
fold change (FC) (Rattus norvegicus [1]): 1.02
fold change (FC) (Rattus norvegicus [2]): 0.95
